Activity calls are given as the source filed them. The calls are words filed in the database; no cut-off is given here.
Assays:
[1] = Inhibition of ALR1 in Sprague-Dawley rat kidney by spectrophotometry; format: tissue-based
Procedure, shortened: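 Rat kidney enzyme from 3 vol 10 mM sodium phosphate pH 7.2 homogenate (0.25 M sucrose, EDTA, β-mercaptoethanol), 40-75% ammonium sulfate cut, dialyzed. 37 °C, 0.25 mL 20 mM sodium D-glucuronate, 0.25 mL 0.12 mM NADPH, 0.1 M phosphate pH 7.2, 1 mL total. NADPH oxidation followed at 340 nm against a substrate-free blank.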

[2] = (§1) Inhibition of ALR2 in Sprague-Dawley rat lens by spectrophotometry; format: tissue-based, Lens of camera-type eye
Procedure, shortened: (§2)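 Rat lens extract, ammonium sulfate fractionated and dialyzed. 30 °C, 0.1 M sodium phosphate pH 6.2 with 0.25 mL 10 mM D,L-glyceraldehyde and 0.25 mL 0.104 mM NADPH in 1 mL total. Preincubated 10 min without substrate, then read 5 min at 340 nm against a substrate-free blank. Screened at 10^-4 M, then 10^-5 to 10^-8 M. IC50 by linear regression of log-dose curve, ≥4 concentrations.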

Rattus norvegicus [3] = assay: Prevention of cataract development in severely galactosemic Sprague-Dawley Albino rat assessed as lens opacification administered four timely daily as 3% eye-drop solution in precorneal region for 14 days by slit-lamp microscopy; format: functional, organism-based; conditions: Lens of camera-type eye
Procedure, shortened: (§3)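 Sprague-Dawley rats, 45-55 g, on 50% D-galactose chow, 15 per group. Both eyes dosed four times daily with 3% eye-drops or vehicle, starting one day before the diet switch. Lenses examined by slit-lamp after 1% atropine dilation at baseline and days 6, 8, 10, 14, 21. Graded stages 0-4, animals per stage counted, Mann-Whitney U-test.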

Rattus norvegicus [4] = assay: Prevention of cataract development in severely galactosemic Sprague-Dawley Albino rat assessed as lens opacification administered four timely daily as 3% eye-drop solution in precorneal region for 16 days by slit-lamp microscopy; format: functional, organism-based; conditions: Lens of camera-type eye
Rattus norvegicus [5] = assay: Prevention of cataract development in severely galactosemic Sprague-Dawley Albino rat assessed as lens opacification administered four timely daily as 3% eye-drop solution in precorneal region for 13 days by slit-lamp microscopy; format: functional, organism-based; conditions: Lens of camera-type eye
Rattus norvegicus [6] = assay: Prevention of cataract development in severely galactosemic Sprague-Dawley Albino rat assessed as lens opacification administered four timely daily as 3% eye-drop solution in precorneal region for 21 days by slit-lamp microscopy; format: functional, organism-based; conditions: Lens of camera-type eye; procedure, shortened: as §3
Rattus norvegicus [7] = assay: Prevention of cataract development in severely galactosemic Sprague-Dawley Albino rat assessed as lens opacification administered four timely daily as 3% eye-drop solution in precorneal region for 11 days by slit-lamp microscopy; format: functional, organism-based; conditions: Lens of camera-type eye
Rattus norvegicus [8] = assay: Prevention of cataract development in severely galactosemic Sprague-Dawley Albino rat assessed as lens opacification administered four timely daily as 3% eye-drop solution in precorneal region for 19 days by slit-lamp microscopy; format: functional, organism-based; conditions: Lens of camera-type eye
Rattus norvegicus [9] = assay: Prevention of cataract development in severely galactosemic Sprague-Dawley Albino rat assessed as lens opacification administered four timely daily as 3% eye-drop solution in precorneal region for 12 days by slit-lamp microscopy; format: functional, organism-based; conditions: Lens of camera-type eye
Rattus norvegicus [10] = assay: Prevention of cataract development in severely galactosemic Sprague-Dawley Albino rat assessed as lens opacification administered four timely daily as 3% eye-drop solution in precorneal region for 17 days by slit-lamp microscopy; format: functional, organism-based; conditions: Lens of camera-type eye
Rattus norvegicus [11] = assay: Prevention of cataract development in severely galactosemic Sprague-Dawley Albino rat assessed as lens opacification administered four timely daily as 3% eye-drop solution in precorneal region for 20 days by slit-lamp microscopy; format: functional, organism-based; conditions: Lens of camera-type eye
Rattus norvegicus [12] = assay: Prevention of cataract development in severely galactosemic Sprague-Dawley Albino rat assessed as lens opacification administered four timely daily as 3% eye-drop solution in precorneal region for 18 days by slit-lamp microscopy; format: functional, organism-based; conditions: Lens of camera-type eye
Rattus norvegicus [13] = assay: Prevention of cataract development in severely galactosemic Sprague-Dawley Albino rat assessed as lens opacification administered four timely daily as 3% eye-drop solution in precorneal region for 15 days by slit-lamp microscopy; format: functional, organism-based; conditions: Lens of camera-type eye
Rattus norvegicus [14] = species on record: Rattus norvegicus; assay: Inhibition of ALR2 in Sprague-Dawley rat lens at >100 uM by spectrophotometry; format: tissue-based; conditions: Lens of camera-type eye; procedure, shortened: as §2
Rattus norvegicus [15] = species on record: Rattus norvegicus; assay: as §1; format: tissue-based; conditions: Lens of camera-type eye; procedure, shortened: as §2
Rattus norvegicus [16] = assay: Prevention of cataract development in severely galactosemic Sprague-Dawley Albino rat administered four timely daily as 3% eye-drop solution in precorneal region for 21 days; format: functional, organism-based; procedure, shortened: as §3

| Structure (SMILES) | IC50 [1] | IC50 [2] | other results |
| --- | --- | --- | --- |
| O=C(O)Cc1nc(-c2ccccc2)no1 | > 10 µM | 3330 nM | – |
| O=C(O)Cc1nc(Cc2ccc(Br)cc2F)no1 | > 10 µM | 360 nM | – |
| O=C(O)Cc1nc(-c2cccc([N+](=O)[O-])c2)no1 | > 10 µM | 710 nM | – |
| O=C(O)Cc1nc(Cc2ccc(F)cc2)no1 | > 10 µM | 21700 nM | – |
| COc1ccc(-c2nc(CC(=O)O)co2)cc1 | – | 54800 nM | – |
| O=C(O)Cc1coc(-c2ccccc2)n1 | – | – | Activity (Rattus norvegicus [14]): Active; Activity (Rattus norvegicus [15]): inactive |
| O=C(O)Cc1nc(Cc2ccc(Cl)cc2)no1 | > 10 µM | 5110 nM | – |
| Cc1ccc(-c2noc(CC(=O)O)n2)cc1 | > 10 µM | 2500 nM | – |
| O=C(O)Cc1coc(-c2ccc(F)cc2)n1 | – | – | Activity (Rattus norvegicus [14]): Active; Activity (Rattus norvegicus [15]): inactive |
| COc1ccc(-c2noc(CC(=O)O)n2)cc1 | > 10 µM | 270 nM | Activity (Rattus norvegicus [16]): Active; Activity (Rattus norvegicus [3]): Active; Activity (Rattus norvegicus [4]): Active; Activity (Rattus norvegicus [5]): Active; Activity (Rattus norvegicus [6]): Active; Activity (Rattus norvegicus [7]): Active; Activity (Rattus norvegicus [9]): Active; Activity (Rattus norvegicus [10]): Active; Activity (Rattus norvegicus [12]): Active; Activity (Rattus norvegicus [13]): Active |
| O=C(O)Cc1nc(-c2ccc(Br)cc2F)no1 | > 10 µM | 2000 nM | – |
| Cc1ccc(-c2nc(CC(=O)O)co2)cc1 | – | – | Activity (Rattus norvegicus [14]): Active; Activity (Rattus norvegicus [15]): inactive |
| O=C(O)Cc1nc(Cc2ccccc2)no1 | > 10 µM | 28400 nM | – |
| COc1ccc(Cc2noc(CC(=O)O)n2)cc1 | > 10 µM | 8180 nM | – |

The remaining compounds from weak to strong by IC50 [2], led by results:

| IC50 [1] | IC50 [2] | Structure (SMILES) | other results |
| --- | --- | --- | --- |
| > 10 µM | 8430 nM | O=C(O)Cc1nc(-c2ccc(F)cc2)no1 | – |
| > 10 µM | 6300 nM | O=C(O)Cc1nc(Cc2ccc(C(F)(F)F)cc2)no1 | – |
| > 10 µM | 5290 nM | Cc1ccc(Cc2noc(CC(=O)O)n2)cc1 | – |
| > 10 µM | 3950 nM | O=C(O)Cc1nc(-c2ccc(Cl)cc2)no1 | – |
| > 10 µM | 1660 nM | O=C(O)Cc1nc(Cc2ccc(Br)cc2)no1 | – |
| > 10 µM | 1080 nM | O=C(O)Cc1nc(-c2ccc(C(F)(F)F)cc2)no1 | – |
| > 10 µM | 690 nM | O=C(O)Cc1nc(-c2ccc(Br)cc2)no1 | – |
| > 10 µM | 300 nM | O=C(O)Cc1nc(Cc2cccc([N+](=O)[O-])c2)no1 | – |
| > 10 µM | 50 nM | COc1ccc2c(C(=S)N(C)CC(=O)O)cccc2c1C(F)(F)F [TOLRESTAT] | Activity (Rattus norvegicus [3]): Active; Activity (Rattus norvegicus [4]): Active; Activity (Rattus norvegicus [5]): Active; Activity (Rattus norvegicus [6]): Active; Activity (Rattus norvegicus [7]): Active; Activity (Rattus norvegicus [8]): Active; Activity (Rattus norvegicus [9]): Active; Activity (Rattus norvegicus [10]): Active; Activity (Rattus norvegicus [11]): Active; Activity (Rattus norvegicus [12]): Active; Activity (Rattus norvegicus [13]): Active |

Reference: ChEMBL document CHEMBL1150328, “Acetic acid aldose reductase inhibitors bearing a five-membered heterocyclic core with potent topical activity in a visual impairment rat model” (J Med Chem, 2008)
